Measurements from ChEMBL document CHEMBL1148401, “Synthesis and structure-activity relationships of novel arylpiperazines as potent and selective agonists of the melanocortin subtype-4 receptor” (J Med Chem, 2004).

Tests used:
Melanocortin receptor 4 [1] = target: T1, Melanocortin receptor 4 (Homo sapiens, UniProt P32245); assay: Agonistic potency towards human melanocortin 4 receptor, determined by 50% maximum cAMP release; format: functional
Procedure, shortened: (§1)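 HEK293 cells stably expressing human MC3 or MC4 receptor, suspended in HBSS/0.1% BSA/10 mM HEPES at 1 × 10⁶ cells/mL. Compound serial dilutions 10 µM to 0.1 nM; NDP-α-MSH control agonist 100 nM to 1 pM. 20 min at 37 °C, quenched with sodium acetate/Triton X-100. cAMP by SPA competition with ¹²⁵I-cAMP, 12 h. EC50 at 50% maximal cAMP release, n = 2, ± SEM.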

Melanocortin receptor 4 [2] = target: T1, Melanocortin receptor 4; assay: Binding affinity towards human melanocortin 4 receptor using [125I]NDP-alpha-MSH as a radioligand in HEK293 cells; format: cell-based
Procedure, shortened: (§2)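 Membranes from HEK293 cells stably expressing human MC1, MC3, MC4 or MC5 receptor, 0.5-5.0 µg protein, with 100 pM ¹²⁵I-NDP-α-MSH and WGA SPA beads. Buffer 25 mM HEPES pH 7.5, 10 mM CaCl₂, 0.3% BSA. Compound 30 µM to 300 pM. 10 h at room temperature, scintillation counting. Four-parameter logistic IC50 converted to Ki by Cheng-Prusoff; n = 2 or 4, ± SEM.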

Melanocortin receptor 3 [3] = target: T2, Melanocortin receptor 3 (Homo sapiens, UniProt P41968); assay: Agonistic potency towards human Melanocortin 3 receptor (MC3R) was determined by 50% maximum cAMP release; format: functional; procedure, shortened: as §1
Melanocortin receptor 5 = Melanocortin receptor 5 (Homo sapiens, UniProt P33032); assay: Binding affinity towards human Melanocortin 5 receptor (MC5R) using [125I]NDP-alpha-MSH as a radioligand in membranes of HEK 293 cells; format: cell membranes, HEK293; procedure, shortened: as §2
Melanocortin receptor 3 [4] = target: T2, Melanocortin receptor 3; assay: Binding affinity towards human Melanocortin 3 receptor (MC3R) using [125I]NDP-alpha-MSH as a radioligand in membranes of HEK 293 cells; format: cell membranes, HEK293; procedure, shortened: as §2
[5] = target: Melanocyte-stimulating hormone receptor (Homo sapiens, UniProt Q01726); assay: Binding affinity towards human Melanocortin 1 receptor (MC1R) using [125I]NDP-alpha-MSH as a radioligand in membranes of HEK 293 cells; format: cell membranes, HEK293; procedure, shortened: as §2
[6] = Volume distribution in fischer rats at 5 mg/kg dose, administered intravenously; format: ADME, organism-based; set-up: dose 5 mg/kg, route intravenous; details: rat, in vivo, iv, read-out: Volume distribution
Procedure, shortened: (§3)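 Fischer 344 rats, n = 3 per route: 5 mg/kg iv, or 30 mg/kg by gavage in 10% acacia. Retro-orbital blood into heparinized syringes at 0.5, 1, 2, 6 h after oral dosing and 0.083, 1, 2, 4, 6, 8, 24 h after iv dosing. Plasma stored at -70 °C and quantified by electrospray LC/MS/MS against standards by least-squares regression.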

[7] = Tmax in fischer rats at 30 mg/kg dose, administered orally; details: rat, in vivo, po
[8] = Clearance in fischer rats at 5 mg/kg dose, administered intravenously; format: ADME, organism-based; set-up: dose 5 mg/kg, route intravenous; details: rat, in vivo, iv; procedure, shortened: as §3
[9] = Half-life in fischer rats at 5 mg/kg dose, administered intravenously; format: ADME, organism-based; set-up: dose 5 mg/kg, route intravenous; details: rat, in vivo, iv; procedure, shortened: as §3
[10] = Oral bioavailability in fischer rats at 30 mg/kg dose, administered perorally; format: ADME, organism-based; details: rat, in vivo, read-out: Bioavailabiility; procedure, shortened: as §3

Melanocyte-stimulating hormone receptor, sequence (Q01726 whole entry): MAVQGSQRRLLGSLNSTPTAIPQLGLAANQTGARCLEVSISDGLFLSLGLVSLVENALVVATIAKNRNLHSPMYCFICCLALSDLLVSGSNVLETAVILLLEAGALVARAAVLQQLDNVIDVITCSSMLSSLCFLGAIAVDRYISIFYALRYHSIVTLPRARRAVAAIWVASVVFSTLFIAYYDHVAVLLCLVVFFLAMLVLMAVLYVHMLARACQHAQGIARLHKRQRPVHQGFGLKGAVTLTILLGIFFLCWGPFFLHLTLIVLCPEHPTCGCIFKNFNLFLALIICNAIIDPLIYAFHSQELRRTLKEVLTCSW
T2 sequence (P41968 whole entry): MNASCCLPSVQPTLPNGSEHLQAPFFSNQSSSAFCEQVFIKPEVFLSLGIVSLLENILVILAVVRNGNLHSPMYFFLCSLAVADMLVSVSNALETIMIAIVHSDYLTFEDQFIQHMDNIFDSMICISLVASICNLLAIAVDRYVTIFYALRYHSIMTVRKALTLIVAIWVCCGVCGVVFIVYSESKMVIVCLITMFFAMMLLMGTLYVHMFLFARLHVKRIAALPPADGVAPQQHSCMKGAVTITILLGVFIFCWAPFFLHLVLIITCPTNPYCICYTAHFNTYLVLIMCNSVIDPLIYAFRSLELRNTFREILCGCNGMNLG
T1 sequence (P32245 whole entry): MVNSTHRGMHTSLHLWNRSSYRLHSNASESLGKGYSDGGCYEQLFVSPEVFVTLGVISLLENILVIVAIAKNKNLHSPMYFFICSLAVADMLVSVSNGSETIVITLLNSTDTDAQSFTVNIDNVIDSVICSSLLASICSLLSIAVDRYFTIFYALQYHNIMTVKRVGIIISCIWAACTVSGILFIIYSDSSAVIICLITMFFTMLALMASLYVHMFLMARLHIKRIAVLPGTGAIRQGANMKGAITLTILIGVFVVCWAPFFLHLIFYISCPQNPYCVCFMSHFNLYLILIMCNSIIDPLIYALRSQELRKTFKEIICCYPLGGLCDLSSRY
Melanocortin receptor 5, sequence (P33032 whole entry): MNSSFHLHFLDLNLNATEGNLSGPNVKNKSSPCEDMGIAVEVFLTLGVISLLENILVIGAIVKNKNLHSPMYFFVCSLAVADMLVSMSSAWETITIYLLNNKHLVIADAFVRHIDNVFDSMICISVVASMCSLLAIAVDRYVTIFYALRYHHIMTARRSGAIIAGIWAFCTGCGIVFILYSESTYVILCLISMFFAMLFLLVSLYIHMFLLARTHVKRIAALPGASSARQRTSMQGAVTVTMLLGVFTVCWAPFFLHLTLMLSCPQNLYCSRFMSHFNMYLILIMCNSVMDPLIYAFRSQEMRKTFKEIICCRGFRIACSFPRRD

Row | SMILES | EC50 (Melanocortin receptor 4 [1]) [nM] | Ki (Melanocortin receptor 4 [2]) [nM] | other results
1 | C[C@@H](O)c1ccccc1N1CCN(C(=O)[C@@H](Cc2ccc(Cl)cc2)NC(=O)[C@H]2Cc3ccccc3CN2)CC1 | 44 | 340 | 
2 | CC(C)Oc1ccccc1N1CCN(C(=O)[C@@H](Cc2ccc(Cl)cc2)NC(=O)[C@H]2Cc3ccccc3CN2)CC1 | 93 | 460 | 
3 | CCOc1ccccc1N1CCN(C(=O)[C@@H](Cc2ccc(Cl)cc2)NC(=O)[C@H]2Cc3ccccc3CN2)CC1 | 40 | 570 | 
4 | O=C(N[C@H](Cc1ccc(Cl)cc1)C(=O)N1CCN(c2ccccc2CO)CC1)[C@H]1Cc2ccccc2CN1 | 150 | 630 | 
5 | O=C(N[C@H](Cc1ccc(Cl)cc1)C(=O)N1CCN(c2ccccc2CN2CCCC2)CC1)[C@H]1Cc2ccccc2CN1 | 39 | 24 | 
6 | O=C(N[C@H](Cc1ccc(Cl)cc1)C(=O)N1CCN(c2ccccc2Oc2ccccc2)CC1)[C@H]1Cc2ccccc2CN1 | 400 | 640 | 
7 | Nc1ccccc1N1CCN(C(=O)[C@@H](Cc2ccc(Cl)cc2)NC(=O)[C@H]2Cc3ccccc3CN2)CC1 | 200 | 1700 | 
8 | O=C(N[C@H](Cc1ccc(Cl)cc1)C(=O)N1CCN(c2ccccc2OCc2ccccc2)CC1)[C@H]1Cc2ccccc2CN1 | 150 | 640 | 
9 | CN(C)CCOc1ccccc1N1CCN(C(=O)[C@@H](Cc2ccc(Cl)cc2)NC(=O)[C@H]2Cc3ccccc3CN2)CC1 | 98 | 230 | 
10 | CC(C)c1ccccc1N1CCN(C(=O)[C@@H](Cc2ccc(Cl)cc2)NC(=O)[C@H]2Cc3ccccc3CN2)CC1 | 110 | 720 | 
11 | CCCN(CCC)Cc1ccccc1N1CCN(C(=O)[C@@H](Cc2ccc(Cl)cc2)NC(=O)[C@H]2Cc3ccccc3CN2)CC1 | 8 | 35 | 
12 | CN(C)Cc1ccccc1N1CCN(C(=O)[C@@H](Cc2ccc(Cl)cc2)NC(=O)[C@H]2Cc3ccccc3CN2)CC1 | 7 | 60 | EC50 (Melanocortin receptor 3 [3]): 1800 nM; Ki (Melanocortin receptor 5): 1400 nM; Ki (Melanocortin receptor 3 [4]): 7000 nM; Ki [5]: > 20000 nM
13 | CS(=O)(=O)Nc1ccccc1N1CCN(C(=O)[C@@H](Cc2ccc(Cl)cc2)NC(=O)[C@H]2Cc3ccccc3CN2)CC1 | 16 | 220 | EC50 (Melanocortin receptor 3 [3]): 2000 nM; Ki (Melanocortin receptor 5): 1200 nM; Vd [6]: 4.5 L/kg; Tmax [7]: 3 h; clearance [8]: 43 mL/min/kg; half-life [9]: 1.7 h; Ki (Melanocortin receptor 3 [4]): 8800 nM; Ki [5]: 12000 nM; bioavailability [10]: 30%
14 | CN(C)c1ccccc1N1CCN(C(=O)[C@@H](Cc2ccc(Cl)cc2)NC(=O)[C@H]2Cc3ccccc3CN2)CC1 | 44 | 1100 | 
15 | Cn1ccnc1COc1ccccc1N1CCN(C(=O)[C@@H](Cc2ccc(Cl)cc2)NC(=O)[C@H]2Cc3ccccc3CN2)CC1 | 140 | 530 | 
16 | Cc1nccn1Cc1ccccc1N1CCN(C(=O)[C@@H](Cc2ccc(Cl)cc2)NC(=O)[C@H]2Cc3ccccc3CN2)CC1 | 21 | 140 | 
17 | O=C(N[C@H](Cc1ccc(Cl)cc1)C(=O)N1CCN(c2ccccc2Cn2ccnc2)CC1)[C@H]1Cc2ccccc2CN1 | 14 | 110 | EC50 (Melanocortin receptor 3 [3]): 1600 nM; Ki (Melanocortin receptor 5): 700 nM; Ki (Melanocortin receptor 3 [4]): 3600 nM; Ki [5]: 4000 nM

Second part, led by results:

Row | EC50 (Melanocortin receptor 4 [1]) [nM] | Ki (Melanocortin receptor 4 [2]) [nM] | SMILES | other results
18 | 145 | 1300 | CCc1ccccc1N1CCN(C(=O)[C@@H](Cc2ccc(Cl)cc2)NC(=O)[C@H]2Cc3ccccc3CN2)CC1 | 
19 | 34 | 350 | C[C@H](O)c1ccccc1N1CCN(C(=O)[C@@H](Cc2ccc(Cl)cc2)NC(=O)[C@H]2Cc3ccccc3CN2)CC1 | 
20 | 210 | 2400 | O=C(N[C@H](Cc1ccc(Cl)cc1)C(=O)N1CCN(c2ccccc2[N+](=O)[O-])CC1)[C@H]1Cc2ccccc2CN1 | 
21 | 1300 | 1700 | Cc1ccccc1N1CCN(C(=O)[C@@H](Cc2ccc(Cl)cc2)NC(=O)[C@H]2Cc3ccccc3CN2)CC1 | 
22 | 490 | 1900 | O=C(N[C@H](Cc1ccc(Cl)cc1)C(=O)N1CCN(c2ccccc2O)CC1)[C@H]1Cc2ccccc2CN1 | 
23 | 48 | 210 | CS(=O)(=O)NCc1ccccc1N1CCN(C(=O)[C@@H](Cc2ccc(Cl)cc2)NC(=O)[C@H]2Cc3ccccc3CN2)CC1 | 
24 | 44 | 170 | Cn1ccnc1Cc1ccccc1N1CCN(C(=O)[C@@H](Cc2ccc(Cl)cc2)NC(=O)[C@H]2Cc3ccccc3CN2)CC1 | 
25 | 71 | 1100 | COc1ccccc1N1CCN(C(=O)[C@@H](Cc2ccc(Cl)cc2)NC(=O)[C@H]2Cc3ccccc3CN2)CC1 | 
26 | 360 | 6600 | O=C(N[C@H](Cc1ccc(Cl)cc1)C(=O)N1CCN(c2ccccc2)CC1)[C@H]1Cc2ccccc2CN1 | 
27 | 14 | 34 | CCN(CC)Cc1ccccc1N1CCN(C(=O)[C@@H](Cc2ccc(Cl)cc2)NC(=O)[C@H]2Cc3ccccc3CN2)CC1 | 
28 | 37 | 27 | O=C(N[C@H](Cc1ccc(Cl)cc1)C(=O)N1CCN(c2ccccc2CN2CCCCC2)CC1)[C@H]1Cc2ccccc2CN1 | 
